# Laboratory results as given in ChEMBL document CHEMBL4373647, “Design, synthesis, and antimicrobial evaluation of 1,4-dihydroindeno[1,2-c]pyrazole tethered carbohydrazide hybrids: exploring their in silico ADMET, ergosterol inhibition and ROS inducing potential” (Medchemcomm, 2019).
# Legend:
# Format in all cases: functional
# [1] = test system: Micrococcus luteus; test: Bactericidal activity against Micrococcus luteus MTCC 2470 assessed as bacterial killing incubated for 24 hrs; details: MTCC 2470, 24 h
# Procedure, shortened: (§1)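 Broth tube assay: compound at 0–125 µg/mL in Mueller Hinton broth, overnight culture added to 0.5 McFarland (1.5 × 10^8 cfu/mL), held 24 h at 37 °C. 10 µL from each tube plated on Mueller Hinton agar. MBC is the lowest concentration that kills the strain. Duplicates, means reported.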
# [2] = test system: Candida albicans; test: Antifungal activity against Candida albicans MTCC 3017 assessed as inhibition of fungal growth incubated for 24 hrs by agar well diffusion method; details: MTCC 3017, 24 h
# Procedure, shortened: (§2)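 Candida strains from MTCC, pre-cultured and spread on Mueller Hinton agar. Wells received compound dissolved in 10% DMSO, 125–0.97 µg/mL; miconazole standard over the same range, DMSO negative control. After 24 h at 37 °C, MIC was read as the lowest concentration giving an inhibition zone. Duplicate experiments, means given.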
# [3] = test system: Pichia kudriavzevii; test: Ratio of MFC to MIC against Candida krusei MTCC 3020
# Procedure, shortened: (§3)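 MIC by agar well diffusion: Candida lawns on Mueller-Hinton agar, wells loaded with compound in 10% DMSO (125–0.97 µg/mL), 24 h at 37 °C, lowest concentration giving an inhibition zone. MFC: compound in Mueller-Hinton broth (125–0.97 µg/mL) with yeast, 24 h at 37 °C, 10 µL plated on agar, lowest killing concentration after 24 h. Ratio is MFC/MIC.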
# [4] = test system: Pichia kudriavzevii; test: Fungicidal activity against Candida krusei MTCC 3020 assessed as fungal killing incubated for 24 hrs; details: MTCC 3020, 24 h
# Procedure, shortened: (§4)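 Compound at 125–0.97 µg/mL in Mueller Hinton broth in microcentrifuge tubes, each Candida strain added, held 24 h at 37 °C. 10 µL of the treated suspension plated on Mueller Hinton agar and incubated a further 24 h at 37 °C. MFC is the lowest concentration that kills the strain. Duplicates, means reported.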
# [5] = test system: Staphylococcus aureus; test: Ratio of MBC to MIC against Staphylococcus aureus MTCC 96
# [6] = test system: Bacillus subtilis; test: Antibacterial activity against Bacillus subtilis MTCC 121 assessed as inhibition of bacterial growth incubated for 24 hrs by agar well diffusion method; details: MTCC 121, 24 h
# Procedure, shortened: (§5)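 Strains from MTCC; inoculum at 0.5 McFarland spread on Mueller-Hinton agar; 6 mm wells loaded with compound over 125–0.97 µg/mL; ciprofloxacin positive control (same range), DMSO negative control. Plates held 24 h at 37 °C; MIC taken as lowest concentration giving a clear inhibition zone. Triplicate runs, mean MIC reported.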
# [7] = test system: Micrococcus luteus; test: Antibacterial activity against Micrococcus luteus MTCC 2470 assessed as inhibition of bacterial growth incubated for 24 hrs by agar well diffusion method; details: MTCC 2470, 24 h; procedure, shortened: as §5
# [8] = test system: Staphylococcus aureus; test: Ratio of MBC to MIC against Staphylococcus aureus MLS-16 MTCC 2940
# [9] = test system: Candida albicans; test: Antifungal activity against Candida albicans MTCC 7315 assessed as inhibition of fungal growth incubated for 24 hrs by agar well diffusion method; details: MTCC 7315, 24 h; procedure, shortened: as §2
# [10] = test system: Candida albicans; test: Ratio of MFC to MIC against Candida albicans MTCC 183
# [11] = test system: Candida albicans; test: Antifungal activity against Candida albicans MTCC 227 assessed as inhibition of fungal growth incubated for 24 hrs by agar well diffusion method; details: MTCC 227, 24 h; procedure, shortened: as §2
# [12] = test system: Candida albicans; test: Fungicidal activity against Candida albicans MTCC 227 assessed as fungal killing incubated for 24 hrs; details: MTCC 227, 24 h; procedure, shortened: as §4
# [13] = test system: Candida albicans; test: Fungicidal activity against Candida albicans MTCC 3018 assessed as fungal killing incubated for 24 hrs; details: MTCC 3018, 24 h; procedure, shortened: as §4
# [14] = test system: Pseudomonas aeruginosa; test: Antibacterial activity against Pseudomonas aeruginosa MTCC 2453 assessed as inhibition of bacterial growth incubated for 24 hrs by agar well diffusion method; details: MTCC 2453, 24 h; procedure, shortened: as §5
# [15] = test system: Candida albicans; test: Antifungal activity against Candida albicans MTCC 1637 assessed as inhibition of fungal growth incubated for 24 hrs by agar well diffusion method; details: MTCC 1637, 24 h; procedure, shortened: as §2
# [16] = test system: Pichia sporocuriosa; test: Fungicidal activity against Issatchenkia hanoiensis MTCC 4755 assessed as fungal killing incubated for 24 hrs; details: MTCC 4755, 24 h; procedure, shortened: as §4
# [17] = test system: Candida albicans; test: Fungicidal activity against Candida albicans MTCC 183 assessed as fungal killing incubated for 24 hrs; details: MTCC 183, 24 h; procedure, shortened: as §4
# [18] = test system: Pichia sporocuriosa; test: Ratio of MFC to MIC against Issatchenkia hanoiensis MTCC 4755; procedure, shortened: as §3
# [19] = test system: Candida albicans; test: Ratio of MFC to MIC against Candida albicans MTCC 3018; procedure, shortened: as §3
# [20] = test system: Candida parapsilosis; test: Antifungal activity against Candida parapsilosis MTCC 1744 assessed as inhibition of fungal growth incubated for 24 hrs by agar well diffusion method; details: Lodderomyces parapsilosis, MTCC 1744, 24 h; procedure, shortened: as §2
# [21] = test system: Candida albicans; test: Antifungal activity against Candida albicans MTCC 3018 assessed as inhibition of fungal growth incubated for 24 hrs by agar well diffusion method; details: MTCC 3018, 24 h; procedure, shortened: as §2
# [22] = test system: Candida albicans; test: Fungicidal activity against Candida albicans MTCC 7315 assessed as fungal killing incubated for 24 hrs; details: MTCC 7315, 24 h; procedure, shortened: as §4
# [23] = test system: Escherichia coli; test: Ratio of MBC to MIC for Escherichia coli MTCC 739
# [24] = test system: Staphylococcus aureus; test: Antibacterial activity against Staphylococcus aureus MTCC 96 assessed as inhibition of bacterial growth incubated for 24 hrs by agar well diffusion method; details: MTCC 96, 24 h; procedure, shortened: as §5
# [25] = test system: Candida albicans; test: Ratio of MFC to MIC against Candida albicans MTCC 1637
# [26] = test system: Candida albicans; test: Antifungal activity against Candida albicans MTCC 4748 assessed as inhibition of fungal growth incubated for 24 hrs by agar well diffusion method; details: MTCC 4748, 24 h; procedure, shortened: as §2
# [27] = test system: Pichia kudriavzevii; test: Antifungal activity against Candida krusei MTCC 3020 assessed as inhibition of fungal growth incubated for 24 hrs by agar well diffusion method; details: MTCC 3020, 24 h; procedure, shortened: as §2
# [28] = test system: Pseudomonas aeruginosa; test: Bactericidal activity against Pseudomonas aeruginosa MTCC 2453 assessed as bacterial killing incubated for 24 hrs; details: MTCC 2453, 24 h; procedure, shortened: as §1
# [29] = test system: Nakaseomyces glabratus; test: Ratio of MFC to MIC against Candida glabrata MTCC 3019; procedure, shortened: as §3
# [30] = test system: Escherichia coli; test: Antibacterial activity against Escherichia coli MTCC 739 assessed as inhibition of bacterial growth incubated for 24 hrs by agar well diffusion method; details: MTCC 739, 24 h; procedure, shortened: as §5
# [31] = test system: Raoultella planticola; test: Antibacterial activity against Klebsiella planticola MTCC 530 assessed as inhibition of bacterial growth incubated for 24 hrs by agar well diffusion method; details: MTCC 530, 24 h; procedure, shortened: as §5
# [32] = test system: Candida albicans; test: Ratio of MFC to MIC against Candida albicans MTCC 4748; procedure, shortened: as §3
# [33] = test system: Nakaseomyces glabratus; test: Fungicidal activity against Candida glabrata MTCC 3019 assessed as fungal killing incubated for 24 hrs; details: MTCC 3019, 24 h; procedure, shortened: as §4
# [34] = test system: Candida albicans; test: Ratio of MFC to MIC against Candida albicans MTCC 7315; procedure, shortened: as §3
# [35] = test system: Nakaseomyces glabratus; test: Antifungal activity against Candida glabrata MTCC 3019 assessed as inhibition of fungal growth incubated for 24 hrs by agar well diffusion method; details: MTCC 3019, 24 h; procedure, shortened: as §2
# [36] = test system: Candida parapsilosis; test: Ratio of MFC to MIC against Candida parapsilosis MTCC 1744; procedure, shortened: as §3
# [37] = test system: Bacillus subtilis; test: Ratio of MBC to MIC against Bacillus subtilis MTCC 121
compound,measurement,setting,value
COc1ccc2c(c1)Cc1c(C(=O)N/N=C/c3ccc(O)c(OC)c3)n[nH]c1-2,MBC,[1],7.8 µg/mL
same,MIC,[2],3.9 µg/mL
same,Ratio,[3],2
same,MFC,[4],15.6 µg/mL
same,Ratio,[5],2
same,MIC,[6],7.8 µg/mL
same,MIC,[7],3.9 µg/mL
same,Ratio,[8],2
same,MIC,[9],7.8 µg/mL
same,Ratio,[10],2
same,MIC,[11],3.9 µg/mL
same,MFC,[12],7.8 µg/mL
same,MFC,[13],15.6 µg/mL
same,MIC,[14],7.8 µg/mL
same,MIC,[15],7.8 µg/mL
same,MFC,[16],31.2 µg/mL
same,MFC,[17],31.2 µg/mL
same,Ratio,[18],2
same,Ratio,[19],2
same,MIC,[20],7.8 µg/mL
same,MIC,[21],7.8 µg/mL
same,MFC,[22],15.6 µg/mL
same,Ratio,[23],2
same,MIC,[24],3.9 µg/mL
same,Ratio,[25],2
same,MIC,[26],7.8 µg/mL
same,MIC,[27],7.8 µg/mL
same,MBC,[28],15.6 µg/mL
same,Ratio,[29],2
same,MIC,[30],3.9 µg/mL
same,MIC,[31],3.9 µg/mL
same,Ratio,[32],2
same,MFC,[33],15.6 µg/mL
same,Ratio,[34],2
same,MIC,[35],7.8 µg/mL
same,Ratio,[36],2
same,Ratio,[37],2
